# Data reported in PMC10949176 (Clinical and Translational Science, 2024).
# pEC50, pIC50, pKi: −log10 of the molar value. Where “and” joins values, the source holds several entries; their conditions need not be identical. Equal values may be shown once. Entries after “also recorded” stand apart in the source; their conditions may differ.
# Legend:
# [1] = system: CYP3A4 mRNA (marker of PXR); test: mRNA induction in sandwich cultured hepatocytes; format: cell-based, human; settings: RIS qualified donor HH1103, sandwich cultured hepatocytes, 48 h
# SULT2A1 [2] = molecular target: T1, SULT2A1 (Homo sapiens, UniProt Q06520); test: ARV-471 inhibition of SULT2A1 in Hμrel; format: cell-based; settings: Hμrel IC50 (DHEAS formation, SULT2A1), Hμrel model
# T1 sequence (Q06520 1-285): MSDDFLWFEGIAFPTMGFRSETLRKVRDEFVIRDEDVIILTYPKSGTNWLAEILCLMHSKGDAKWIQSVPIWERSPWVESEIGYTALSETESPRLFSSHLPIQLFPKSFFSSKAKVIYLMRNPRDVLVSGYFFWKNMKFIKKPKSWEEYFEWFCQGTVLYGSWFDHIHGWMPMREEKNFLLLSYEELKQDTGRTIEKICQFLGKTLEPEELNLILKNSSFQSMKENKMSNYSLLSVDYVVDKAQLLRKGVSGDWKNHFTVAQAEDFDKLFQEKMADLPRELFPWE
# Method in brief: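 Hμrel co-culture of mixed-gender, five-donor pooled hepatocytes, acclimated 24 h at 37°C, 5% CO₂, exposed to varying test compound concentrations. […] DHEAS formation was measured and IC50 derived. Mean of three.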
# SULT2A1 [3] = molecular target: T1, SULT2A1; test: ARV-471 inhibition of recombinant SULT2A1; format: biochemical; settings: rSULT2A1 IC50 (DHEAS formation)
# Method in brief: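 Recombinant human SULT2A1 incubated with varying test compound concentrations. Read-out was formation of DHEAS, with IC50 derived from the concentration response. Mean of three.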
# [4] = system: palbociclib metabolic pathways in co‐culture human hepatocyte models; format: in vitro ADME
# [5] = ref https://endpts.com/arvinas‐reports‐delay‐for‐pfizer‐partnered‐protein‐degradation‐program/, cited from earlier work
# CYP3A = CYP3A activity in Hμrel with ARV-471; format: cell-based, human
# [6] = system: palbociclib intrinsic clearance in Hμrel co‐culture hepatocytes; test: Impact of ARV-471 on intrinsic clearance of palbociclib in Hμrel; format: in vitro ADME, human; settings: at ~3 μM ARV‐471
# palbociclib sulfation = test: Formation of palbociclib sulfate in Hμrel with ARV-471; format: cell-based, human
# [7] = system: CYP2B6 mRNA (marker of CAR); test: mRNA induction in sandwich cultured hepatocytes; format: cell-based, human; settings: RIS qualified donor HH1103, sandwich cultured hepatocytes, 48 h
# [8] = Preliminary reaction phenotyping of palbociclib in hepatocytes; format: in vitro ADME; settings: novel approach (manuscript under preparation)
# UGT1A6 = UGT1A6 (Homo sapiens, UniProt P19224); test: UGT inhibition in suspension human hepatocytes; format: cell-based; settings: UGT1A6, Serotonin 1715 μM, unbound
# UGT1A6, sequence (P19224 27-532): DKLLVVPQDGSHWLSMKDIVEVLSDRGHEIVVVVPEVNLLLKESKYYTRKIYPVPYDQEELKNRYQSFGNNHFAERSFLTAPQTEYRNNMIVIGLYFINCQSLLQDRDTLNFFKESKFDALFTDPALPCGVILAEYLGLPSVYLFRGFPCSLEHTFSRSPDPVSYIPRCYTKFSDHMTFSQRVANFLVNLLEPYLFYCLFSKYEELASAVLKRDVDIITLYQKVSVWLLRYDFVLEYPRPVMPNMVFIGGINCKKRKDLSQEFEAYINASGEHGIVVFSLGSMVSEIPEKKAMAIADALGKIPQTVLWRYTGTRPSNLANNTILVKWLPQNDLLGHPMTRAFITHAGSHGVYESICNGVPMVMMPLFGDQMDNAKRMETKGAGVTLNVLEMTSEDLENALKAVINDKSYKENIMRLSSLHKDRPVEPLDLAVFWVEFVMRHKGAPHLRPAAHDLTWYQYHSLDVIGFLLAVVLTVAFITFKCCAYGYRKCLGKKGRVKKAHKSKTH
# UGT1A1 = UGT1A1 (Homo sapiens, UniProt P22309); test: UGT inhibition in suspension human hepatocytes; format: cell-based; settings: UGT1A1, β‐Estradiol 3 μM, unbound
# UGT1A1, sequence (P22309 26-533): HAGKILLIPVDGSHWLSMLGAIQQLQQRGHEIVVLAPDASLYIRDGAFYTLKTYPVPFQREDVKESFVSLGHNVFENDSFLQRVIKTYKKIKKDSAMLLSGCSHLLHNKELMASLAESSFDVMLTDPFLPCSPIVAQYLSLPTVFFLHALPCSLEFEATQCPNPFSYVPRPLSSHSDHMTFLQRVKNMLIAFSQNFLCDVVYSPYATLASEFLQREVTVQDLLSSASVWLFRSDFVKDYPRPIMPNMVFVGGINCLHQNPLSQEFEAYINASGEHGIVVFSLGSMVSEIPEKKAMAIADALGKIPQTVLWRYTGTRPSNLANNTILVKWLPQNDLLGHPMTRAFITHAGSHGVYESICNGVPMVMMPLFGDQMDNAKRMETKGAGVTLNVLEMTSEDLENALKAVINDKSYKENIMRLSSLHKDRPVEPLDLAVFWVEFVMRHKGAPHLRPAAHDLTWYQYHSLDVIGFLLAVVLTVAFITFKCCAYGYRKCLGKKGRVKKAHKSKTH
# recombinant SULT1A3 = test: Recombinant SULT inhibition by ABT, SULT1A3; format: biochemical; settings: 1 mM ABT, raloxifene probe substrate, data not shown
# UGT1A9 = UGT1A9 (Homo sapiens, UniProt O60656); test: UGT inhibition in suspension human hepatocytes; format: cell-based; settings: read-out: Ki,u HHEPs; UGT1A9, Propofol 10 μM, unbound
# UGT1A9, sequence (O60656 26-530): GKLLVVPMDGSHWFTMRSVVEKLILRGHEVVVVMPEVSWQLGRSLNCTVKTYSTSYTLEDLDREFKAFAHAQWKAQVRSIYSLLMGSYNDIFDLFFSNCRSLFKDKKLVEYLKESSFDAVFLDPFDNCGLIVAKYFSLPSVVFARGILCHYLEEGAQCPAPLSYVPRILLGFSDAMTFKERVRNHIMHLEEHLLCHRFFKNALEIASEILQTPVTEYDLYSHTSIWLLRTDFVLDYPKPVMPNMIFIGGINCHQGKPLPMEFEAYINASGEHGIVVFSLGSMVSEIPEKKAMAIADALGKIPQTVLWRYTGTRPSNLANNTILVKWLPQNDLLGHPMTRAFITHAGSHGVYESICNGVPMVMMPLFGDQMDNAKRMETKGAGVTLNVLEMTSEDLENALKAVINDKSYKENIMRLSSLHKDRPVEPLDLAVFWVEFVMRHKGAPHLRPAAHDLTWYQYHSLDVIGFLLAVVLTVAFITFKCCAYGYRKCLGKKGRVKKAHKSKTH
# recombinant SULT1A1 = test: Recombinant SULT inhibition by ABT, SULT1A1; format: biochemical; settings: 1 mM ABT, raloxifene probe substrate, data not shown
# recombinant SULT1C4 = test: Recombinant SULT inhibition by ABT, SULT1C4; format: biochemical; settings: 1 mM ABT, raloxifene probe substrate, data not shown
# SULT2A1 [9] = molecular target: T1, SULT2A1; test: Recombinant SULT inhibition by ABT, SULT2A1; format: biochemical; settings: 1 mM ABT, raloxifene probe substrate, data not shown
# UGT1A4 = UGT1A4 (Homo sapiens, UniProt P22310); test: UGT inhibition in suspension human hepatocytes; format: cell-based; settings: read-out: Ki,u HHEPs; UGT1A4, TFP 1 μM, unbound
# UGT1A4, sequence (P22310 29-534): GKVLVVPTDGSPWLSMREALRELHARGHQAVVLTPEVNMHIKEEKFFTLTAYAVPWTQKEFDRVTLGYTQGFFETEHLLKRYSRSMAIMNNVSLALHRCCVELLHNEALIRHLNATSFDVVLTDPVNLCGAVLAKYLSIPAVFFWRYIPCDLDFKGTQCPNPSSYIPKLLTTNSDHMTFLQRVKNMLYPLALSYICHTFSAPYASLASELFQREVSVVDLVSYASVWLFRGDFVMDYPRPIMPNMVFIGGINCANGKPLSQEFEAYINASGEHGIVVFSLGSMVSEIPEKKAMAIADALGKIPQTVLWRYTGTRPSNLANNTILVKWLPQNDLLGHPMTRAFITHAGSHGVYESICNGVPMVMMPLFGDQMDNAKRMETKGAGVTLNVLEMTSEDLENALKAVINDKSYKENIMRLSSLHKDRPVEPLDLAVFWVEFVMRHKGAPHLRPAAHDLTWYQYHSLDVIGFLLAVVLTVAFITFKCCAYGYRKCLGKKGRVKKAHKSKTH
# UGT1A3 = UGT1A3 (Homo sapiens, UniProt P35503); test: UGT inhibition in suspension human hepatocytes; format: cell-based; settings: read-out: Ki,u HHEPs; UGT1A3, CDCA 2 μM, unbound
# UGT1A3, sequence (P35503 29-534): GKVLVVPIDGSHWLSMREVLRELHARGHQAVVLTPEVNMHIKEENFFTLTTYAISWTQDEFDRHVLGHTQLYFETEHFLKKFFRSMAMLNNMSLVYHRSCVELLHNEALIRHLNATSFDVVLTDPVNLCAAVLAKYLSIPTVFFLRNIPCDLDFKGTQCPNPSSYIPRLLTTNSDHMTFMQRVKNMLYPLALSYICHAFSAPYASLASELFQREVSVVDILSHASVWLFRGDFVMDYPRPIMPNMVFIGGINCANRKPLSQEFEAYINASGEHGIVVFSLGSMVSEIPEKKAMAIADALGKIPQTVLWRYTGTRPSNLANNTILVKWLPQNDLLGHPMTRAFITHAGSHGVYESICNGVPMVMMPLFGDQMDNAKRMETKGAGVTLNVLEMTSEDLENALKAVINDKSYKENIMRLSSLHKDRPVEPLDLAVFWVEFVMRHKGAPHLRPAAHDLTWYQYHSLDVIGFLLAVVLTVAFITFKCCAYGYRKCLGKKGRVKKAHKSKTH
# UGT2B15 = UGT2B15 (Homo sapiens, UniProt P54855); test: UGT inhibition in suspension human hepatocytes; format: cell-based; settings: read-out: Ki,u HHEPs; UGT2B15, Oxazepam 10 μM, unbound
# UGT2B15, sequence (P54855 24-530): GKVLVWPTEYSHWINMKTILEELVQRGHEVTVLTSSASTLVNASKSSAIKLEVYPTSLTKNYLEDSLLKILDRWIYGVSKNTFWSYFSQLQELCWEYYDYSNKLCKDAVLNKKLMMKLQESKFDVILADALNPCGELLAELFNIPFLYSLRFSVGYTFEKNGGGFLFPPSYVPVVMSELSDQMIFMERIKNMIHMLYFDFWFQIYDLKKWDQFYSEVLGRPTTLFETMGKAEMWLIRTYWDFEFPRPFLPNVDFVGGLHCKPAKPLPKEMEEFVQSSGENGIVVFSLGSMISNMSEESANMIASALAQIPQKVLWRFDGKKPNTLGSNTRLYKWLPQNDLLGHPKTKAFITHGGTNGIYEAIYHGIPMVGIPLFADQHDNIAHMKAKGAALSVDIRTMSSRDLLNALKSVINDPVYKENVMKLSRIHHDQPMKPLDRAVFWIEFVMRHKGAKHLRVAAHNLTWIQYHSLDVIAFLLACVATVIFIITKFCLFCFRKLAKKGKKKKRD
# recombinant SULT1B1 = test: Recombinant SULT inhibition by ABT, SULT1B1; format: biochemical; settings: 1 mM ABT, raloxifene probe substrate, data not shown
# recombinant SULT2B1 = test: Recombinant SULT inhibition by ABT, SULT2B1; format: biochemical; settings: 1 mM ABT, raloxifene probe substrate, data not shown
# UGT2B7 = UGT2B7 (Homo sapiens, UniProt P16662); test: UGT inhibition in suspension human hepatocytes; format: cell-based; settings: read-out: Ki,u HHEPs; UGT2B7, Zidovudine 100 μM, unbound
# UGT2B7, sequence (P16662 24-529): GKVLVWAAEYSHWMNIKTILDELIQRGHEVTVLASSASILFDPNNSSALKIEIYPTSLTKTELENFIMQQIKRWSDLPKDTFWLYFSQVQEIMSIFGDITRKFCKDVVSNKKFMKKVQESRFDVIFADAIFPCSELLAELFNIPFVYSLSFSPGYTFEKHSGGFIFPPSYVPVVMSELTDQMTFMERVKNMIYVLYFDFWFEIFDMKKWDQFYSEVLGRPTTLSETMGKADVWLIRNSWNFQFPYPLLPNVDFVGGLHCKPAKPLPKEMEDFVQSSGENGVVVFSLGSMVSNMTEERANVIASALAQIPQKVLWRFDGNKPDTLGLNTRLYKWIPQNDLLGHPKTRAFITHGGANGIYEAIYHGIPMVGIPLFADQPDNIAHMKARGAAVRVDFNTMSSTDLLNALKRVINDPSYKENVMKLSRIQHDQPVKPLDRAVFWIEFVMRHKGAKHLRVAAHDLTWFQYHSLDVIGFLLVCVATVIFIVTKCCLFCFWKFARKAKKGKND
# recombinant SULT1E1 = test: Recombinant SULT inhibition by ABT, SULT1E1; format: biochemical; settings: 1 mM ABT, raloxifene probe substrate, data not shown
# recombinant SULT1C2 = test: Recombinant SULT inhibition by ABT, SULT1C2; format: biochemical; settings: 1 mM ABT, raloxifene probe substrate, data not shown
# [10] = Hμrel, 1'hydroxylation of midazolam
compound,measurement,setting,value
CC(=O)N1CCN(c2ccc(OCC3COC(Cn4ccnc4)(c4ccc(Cl)cc4Cl)O3)cc2)CC1 (stereo not shown) [ketoconazole],CYP3A4 induction Emax,[1],2 fold
O=C1CC[C@H](N2Cc3cc(N4CCN(CC5CCN(c6ccc([C@@H]7c8ccc(O)cc8CC[C@@H]7c7ccccc7)cc6)CC5)CC4)ccc3C2=O)C(=O)N1 [ARV-471],pIC50,SULT2A1 [2],< 4.46
same,pIC50,SULT2A1 [3],< 4.46
same,glucuronide metabolism of palbociclib,"[4]; Hμrel and TruVivo, 5 μM palbociclib, 20 μM ARV‐471",completely inhibited
same,inhibition of metabolic clearance accounted for by glucuronide metabolism,"[4]; based on MS ionization and summed metabolite area ratios, 20 μM ARV‐471",up to 50%
same,increase in palbociclib exposure (area under the curve),"[5]; co‐administration of palbociclib with ARV‐471, phase Ib",~ 50% and 50%
same,adverse event with increased palbociclib exposure,"[5]; palbociclib with ARV‐471, phase Ib",grade 3/4 neutropenia
same,direct inhibition of CYP3A activity,CYP3A; [10],no direct inhibition; also recorded: no direct or time‐dependent inhibition
same,time‐dependent inhibition of CYP3A,CYP3A; [10],no direct or time‐dependent inhibition
same,"Emax, increase in midazolam activity (CYP3A induction)","CYP3A; Hμrel, concentration and time‐dependent increase",3.8 fold
same,pEC50,"CYP3A; human, Hμrel co-culture hepatocytes, probe midazolam (1'-hydroxylation)",6.60
same,increase in palbociclib exposure recapitulated from Clint inhibition,[6],50%
same,effect on palbociclib sulfation over the time course,palbociclib sulfation,apparent activation
C=C[C@H]1C[N@@]2CC[C@H]1C[C@@H]2[C@@H](O)c1ccnc2ccc(OC)cc12 [quinidine],CYP2B6 induction (result in words),[7],did not induce
CC(=O)c1c(C)c2cnc(Nc3ccc(N4CCNCC4)cn3)nc2n(C2CCCC2)c1=O [palbociclib],share of palbociclib clearance by glucuronidation,[8],25%–30%
same,Clint at 5 μM compared with 0.045 μM,"[4]; co-culture hepatocytes, suggesting saturation of metabolic clearance",reduced
"Nn1nnc2ccccc21 [ABT, Aminobenzotriazole]","Ki,u HHEPs",UGT1A6,No inhibition
same,"Ki,u HHEPs",UGT1A1,No inhibition
same,inhibition of SULT1A3,recombinant SULT1A3,No significant inhibition
same,pKi,UGT1A9,2.34
same,inhibition of SULT1A1,recombinant SULT1A1,No significant inhibition
same,inhibition of SULT1C4,recombinant SULT1C4,No significant inhibition
same,inhibition of SULT2A1,SULT2A1 [9],No significant inhibition
same,pKi,UGT1A4,2.60
same,pKi,UGT1A3,2.22
same,pKi,UGT2B15,< 1.70
same,inhibition of SULT1B1,recombinant SULT1B1,No significant inhibition
same,inhibition of SULT2B1,recombinant SULT2B1,No significant inhibition
same,pKi,UGT2B7,2.26
same,inhibition of SULT1E1,recombinant SULT1E1,No significant inhibition
same,inhibition of SULT1C2,recombinant SULT1C2,No significant inhibition
